Reference: PMC2773291 (Journal of medicinal chemistry, 2009)
Peptide text beside a SMILES is read from it. * marks the point of attachment. Pyropheophorbide(a) = C=Cc1c(C)c2cc3nc(c4c5[nH]c(cc6nc(cc1[nH]2)C(C)=C6CC)c(C)c5C(=O)C4)[C@@H](CCC(=O)*)[C@@H]3C; X1 = CCN(CC)c1ccc2nc3ccc(N=Nc4ccc(N(C)CCCC(=O)*)cc4)cc3[n+](-c3ccccc3)c2c1

How the values were obtained:
murine FAP (mFAP) = molecular target: T1, murine FAP (mFAP) (Mus musculus, UniProt P97321); test: Activation of FAP-PPB by murine FAP in buffer; assay type: biochemical
T1 sequence (P97321 26-761 limits assumed): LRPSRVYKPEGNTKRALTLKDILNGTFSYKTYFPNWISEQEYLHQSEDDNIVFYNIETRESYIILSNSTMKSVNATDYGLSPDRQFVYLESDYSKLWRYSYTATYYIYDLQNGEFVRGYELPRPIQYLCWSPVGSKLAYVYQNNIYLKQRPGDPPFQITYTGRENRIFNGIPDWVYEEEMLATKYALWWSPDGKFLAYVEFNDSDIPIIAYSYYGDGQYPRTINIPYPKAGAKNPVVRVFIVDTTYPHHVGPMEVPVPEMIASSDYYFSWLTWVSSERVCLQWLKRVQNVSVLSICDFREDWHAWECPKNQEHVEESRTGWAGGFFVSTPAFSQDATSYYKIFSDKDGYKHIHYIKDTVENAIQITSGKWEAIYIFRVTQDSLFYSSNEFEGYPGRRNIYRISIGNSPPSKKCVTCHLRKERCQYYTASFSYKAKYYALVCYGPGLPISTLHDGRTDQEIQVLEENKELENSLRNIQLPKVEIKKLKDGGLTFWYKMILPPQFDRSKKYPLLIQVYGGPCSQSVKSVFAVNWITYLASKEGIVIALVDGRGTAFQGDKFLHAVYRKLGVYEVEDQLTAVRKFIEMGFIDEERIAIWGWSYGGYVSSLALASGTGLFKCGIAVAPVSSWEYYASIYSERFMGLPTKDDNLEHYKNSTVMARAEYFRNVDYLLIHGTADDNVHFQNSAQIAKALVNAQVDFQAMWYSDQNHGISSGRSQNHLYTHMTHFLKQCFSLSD
In short: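 In-house expressed, purified murine FAP (2 μg) incubated with probe (1 nmol, predissolved in 2.5 μL DMSO plus 0.5 μL Tween 80, then 1 mL 0.12 M NaCl/0.12 M TRIS, pH 7.37); probe:enzyme about 50:1. Fluorescence followed in real time at 37°C (ex 650 nm, em 675 nm). Cleavage also tracked by HPLC-MS every 30 min until complete.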

mFAP = molecular target: T2, mFAP (Mus musculus, UniProt P97321); test: mFAP activity assay; assay type: biochemical, murine; conditions: 37°C
T2 sequence (P97321 26-761 limits assumed): T1 sequence (P97321 26-761 limits assumed)
In short: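 Probe at 0.1, 0.3, 0.5, 0.7, 1, 2 and 6 μM (predissolved in 2.5 μL DMSO plus 0.5 μL Tween 80, then 1 mL 0.12 M NaCl/0.12 M TRIS, pH 7.37) was incubated with murine FAP (2 μg) at 37°C. Fluorescence was read continuously (ex 650, em 675 nm). After 1 h, 10 μg enzyme was added and reading continued 2 h. Triplicates were run. Vmax, Km, kcat and kcat/Km came from nonlinear Michaelis-Menten fits of initial rates (10% substrate depleted).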

HEK-mFAP cells (FAP+) [1] = test: Confocal microscopic studies, HEK-mFAP cells; assay type: cell-based, human; conditions: 25 μM, 6 h, 37°C, FBS-free medium
In short: (§1)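 HEK293 stably expressing full-length wild-type murine FAP, grown in DMEM with 10% FBS, 2 mM L-glutamine and G418 200 μg mL−1. Cells seeded at 1.5 × 10^4/well for 2 days, then kept overnight in FBS-free DMEM. Probe was diluted in this conditioned medium to 25 μM and applied 6 h at 37°C, 5% CO2. Cells were fixed in 3% formaldehyde (20 min, dark), DAPI-mounted, and imaged confocally (405 and 633 nm lasers).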

HEK-Vector cells (FAP−) = test: Confocal microscopic studies, HEK-Vector cells; assay type: cell-based, human; conditions: 25 μM, 6 h, 37°C, FBS-free medium
In short: as §1, with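 “carrying empty vector,” for “expressing full-length wild-type murine FAP,”, “hygromycin B” for “G418”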

[2] = system: HEK-mFAP and HEK-Vector cells; test: Flow cytometric studies, HEK-mFAP versus HEK-Vector cells; assay type: cell-based, human; conditions: 6.25 μM
In short: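 Transfected HEK293 lines (murine FAP or empty vector) seeded at about 7 × 10^5 cells/well for 2 days, then kept overnight in FBS-free DMEM. Probe diluted in this conditioned medium to 6.25 μM and applied 1, 2, 4, 6 or 24 h at 37°C. Cells were centrifuge-washed three times, fixed in 2% paraformaldehyde for 10 min, and read by flow cytometry (ex 633 nm, em 660–690 nm; 10000 cells). Three independent experiments.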

HEK-mFAP cells (FAP+) [3] = test: HPLC-MS of culture media after incubation with HEK-mFAP cells; assay type: cell-based, human; conditions: for cleavage in culture media of HEK-mFAP cells (HPLC-MS): media after incubation for the confocal study, 25 μM, 6 h
In short: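 Probe-containing FAP-expressing HEK293 culture media were collected after incubation and analysed by HPLC-MS for cleaved probe. One set came from flow cytometry (6.25 μM in FBS-free DMEM, up to 24 h, 37°C). The other came from confocal work (25 μM, 6 h, 37°C).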

HEK-mFAP tumor = test: Mouse xenograft in vivo imaging and ex vivo validation, HEK-mFAP tumor; set-up: species or system nude mice
In short: (§2)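 Athymic female nude mice carried 1 × 10^7 FAP-transfected HEK293 cells on the left flank and 1 × 10^7 vector cells on the right, or FAP cells on both flanks. After 3 weeks (tumors 5–10 mm) mice received 4 days of low-fluorescence diet and ketamine/acepromazine anaesthesia. Probe (25 nmol in 30 μL aqueous, 2 μL DMSO, 0.5 μL Tween 80) was injected intratumorally at several sites. Imaging before and at intervals to 24 h used ex 650 nm, em ≥700 nm, 200 ms exposure; signal normalised to exposure time and ROI area.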

HEK-Vector tumor = test: Mouse xenograft in vivo imaging and ex vivo validation, HEK-Vector tumor; set-up: species or system nude mice
In short: as §2

[4] = system: HT29 tumor (FAP on stromal fibroblasts); test: HT29 mouse xenograft in vivo imaging and frozen-section microscopy; set-up: species or system nude mouse
HEK-mFAP cells = test: In vitro photocytotoxicity; assay type: cell-based, human; conditions: for photocytotoxicity toward HEK-mFAP cells in the presence of light: FAP-PPB 8 μM, FAP-PP 4 μM, 2D-FAP-PPB 8 μM, 2 J cm^−2, MTT
HEK-Vector cells = test: In vitro photocytotoxicity; assay type: cell-based, human; conditions: for photocytotoxicity toward HEK-Vector cells in the presence of light: FAP-PPB 8 μM, FAP-PP 4 μM, 2D-FAP-PPB 8 μM, 2 J cm^−2, MTT
tumor site = test: Tumor accumulation after intravenous tail-vein injection; assay type: in vivo
[5] = molecular target: dipeptidyl peptidase IV (DPPIV) (Homo sapiens, UniProt P27487); test: Stability of FAP-PPB toward DPPIV; conditions: FAP-PPB 1 nmol in 1 mL 20mM TRIS pH 7.5, PPB:DPPIV = 228:1, 37 °C
dipeptidyl peptidase IV (DPPIV), sequence (P27487 29-766 limits assumed, species assumed): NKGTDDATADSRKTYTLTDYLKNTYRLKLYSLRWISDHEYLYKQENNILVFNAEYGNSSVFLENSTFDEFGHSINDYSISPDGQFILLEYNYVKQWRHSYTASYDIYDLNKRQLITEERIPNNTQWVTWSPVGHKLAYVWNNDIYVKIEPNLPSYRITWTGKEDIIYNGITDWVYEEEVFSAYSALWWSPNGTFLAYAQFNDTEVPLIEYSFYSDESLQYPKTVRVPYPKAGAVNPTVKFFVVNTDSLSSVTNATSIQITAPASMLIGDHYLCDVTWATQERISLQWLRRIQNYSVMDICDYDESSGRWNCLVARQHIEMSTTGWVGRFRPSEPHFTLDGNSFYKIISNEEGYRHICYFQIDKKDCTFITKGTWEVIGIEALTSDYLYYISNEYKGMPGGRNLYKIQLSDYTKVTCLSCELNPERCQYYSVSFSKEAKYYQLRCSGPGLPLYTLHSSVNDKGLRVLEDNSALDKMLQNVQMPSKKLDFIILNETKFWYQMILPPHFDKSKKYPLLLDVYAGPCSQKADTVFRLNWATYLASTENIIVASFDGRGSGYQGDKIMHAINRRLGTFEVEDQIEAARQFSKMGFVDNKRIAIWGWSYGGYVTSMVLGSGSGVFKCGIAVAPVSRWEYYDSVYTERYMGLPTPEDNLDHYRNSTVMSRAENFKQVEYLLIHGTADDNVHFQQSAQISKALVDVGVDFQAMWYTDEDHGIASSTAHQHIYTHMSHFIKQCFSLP

[6] = Quenching efficiency measurements; assay type: physicochemical; conditions: FAP-PP quenched by free BHQ3 in DMSO; slope of linear Stern-Volmer plot
In short: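 Unquenched peptide-photosensitizer (1 μM in DMSO) was mixed with varying concentrations of free BHQ3 quencher. Fluorescence was corrected using absorbance at the excitation and emission wavelengths. Data were fitted to F0/F = 1 + KSV[Q], and KSV was taken from the slope of the Stern-Volmer plot.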

[7] = 10 micron frozen sections, 24 h post-injection
[8] = tumor homogenized, DMSO extract, 24 h post-injection of 25 nmol intra-tumor

Compound: C=Cc1c(C)c2cc3nc(c4c5[nH]c(cc6nc(cc1[nH]2)C(C)=C6CC)c(C)c5C(=O)C4)[C@@H](CCC(=O)N[C@H](C(=O)N[C@@H](CO)C(=O)NCC(=O)N1CCC[C@H]1C(=O)N[C@@H](CC(N)=O)C(=O)N[C@@H](CCC(N)=O)C(=O)N[C@@H](CCC(=O)O)C(=O)N[C@@H](CCC(N)=O)C(=O)N[C@@H](CCCCNC(=O)CCCN(C)c1ccc(N=Nc2ccc4nc5ccc(N(CC)CC)cc5[n+](-c5ccccc5)c4c2)cc1)C(N)=O)[C@@H](C)O)[C@@H]3C [FAP-PPB, Pyro-TSGPNQEQK(BHQ3)] ({Pyropheophorbide(a)}-TSGPNQEQK(X1)-NH2; C-terminus assumed)
- time to complete cleavage by mFAP (murine FAP (mFAP); HPLC-MS every 30 min, PPB:FAP about 50:1, TRIS buffer pH 7.37, 37°C): 4 h
- fluorescence increase on complete cleavage by mFAP (murine FAP (mFAP); TRIS buffer pH 7.37, 37°C, complete fluorescence restoration): 200 fold
- specificity constant (kcat/Km) (mFAP): 29200 M⁻¹ s⁻¹
- intracellular fluorescence in HEK-mFAP cells (confocal) (HEK-mFAP cells (FAP+) [1]): bright intracellular fluorescence signal
- intracellular fluorescence in HEK-Vector cells (confocal) (HEK-Vector cells (FAP−)): minimal fluorescence signal
- dark toxicity (distribution and shape of cells in flow cytometry) ([2]; 1 to 24 h, both cell lines, no light): does not have dark toxicity to both cell lines
- fluorescence intensity in HEK-mFAP cells compared to HEK-Vector cells ([2]; flow cytometry, 1 h incubation): about 8 fold
- FAP-PPB cleaved in media after incubation with HEK-mFAP cells (HEK-mFAP cells (FAP+) [3]; 6.25 μM, 24 h incubation, HPLC-MS, data not shown): approximately 70%
- cleavage in culture media of HEK-mFAP cells (HPLC-MS) (HEK-mFAP cells (FAP+) [3]): two peaks corresponding to fragments Pyro-TSGP and NQEQK-BHQ3 were identified
- time to activation of FAP-PPB in tumor (HEK-mFAP tumor; 25 nmol intra-tumor injection, in vivo fluorescence imaging): ≤ 5 min
- Pyro fluorescence in HEK-mFAP tumor frozen sections (confocal) (HEK-mFAP tumor; [7]): strong Pyro’s fluorescence signal
- Pyro fluorescence in HEK-Vector tumor frozen sections (confocal) (HEK-Vector tumor; [7]): very weak signal
- fluorescence signal in HEK-Vector tumor relative to HEK-mFAP tumor (HEK-Vector tumor; 24 h post injection, fluorescence intensity per exposure time at tumor site): about half
- cleavage in HEK-Vector tumor extract (HPLC-MS) (HEK-Vector tumor; [8]): no cleavage was observed
- in vivo fluorescence in HT29 tumor ([4]; 25 nmol intra-tumor injection, left flank): strong fluorescence signal was observed immediately and it lasted for 24 h
- Pyro fluorescence in HT29 tumor frozen section (confocal) ([4]; after in vivo imaging): bright Pyro’s fluorescence signals within both cancer cells and fibroblasts
- cytotoxicity toward HEK-mFAP cells in the absence of light (HEK-mFAP cells; 8 μM, 24 h, MTT): non-cytotoxic in the absence of light
- cell viability of HEK-mFAP cells with light (HEK-mFAP cells; 8 μM, 24 h incubation, 670 nm laser, 130 mW cm^−2, 2 J cm^−2, MTT): 55%
- photocytotoxicity toward HEK-mFAP cells in the presence of light (HEK-mFAP cells): significant photocytotoxicity
- cytotoxicity toward HEK-Vector cells in the absence of light (HEK-Vector cells; 8 μM, 24 h, MTT): non-cytotoxic in the absence of light
- photocytotoxicity toward HEK-Vector cells in the presence of light (HEK-Vector cells): not in the HEK-Vector cells
- accumulation at the tumor site (tumor site): no selective accumulation
- HPLC analysis after incubation with DPPIV ([5]; 2 h, HPLC-MS): only a single peak corresponding to the intact FAP-PPB
- fluorescence intensity change on incubation with DPPIV ([5]; over 2 h): No significant increase in fluorescence intensity

Compound: Pyro-TSGPNQEQK [FAP-PP]
- Stern-Volmer quenching constant (KSV) [6]: 5.3 × 10^4 mol^−1dm^3
- photocytotoxicity toward HEK-Vector cells in the presence of light (HEK-Vector cells): could kill both cell lines

Compound: Pyro-TSGpnQEQK(BHQ3) [2D-FAP-PPB]
- intracellular fluorescence in HEK-mFAP cells (confocal) (HEK-mFAP cells (FAP+) [1]): no significant fluorescence
- intracellular fluorescence in HEK-Vector cells (confocal) (HEK-Vector cells (FAP−)): no significant fluorescence
- cleavage in culture media of HEK-mFAP cells (HPLC-MS) (HEK-mFAP cells (FAP+) [3]): no cleavage was observed
- cleavage in HEK-mFAP tumor extract (HPLC-MS) (HEK-mFAP tumor; [8]): little non-specific cleavages
- photocytotoxicity toward HEK-mFAP cells in the presence of light (HEK-mFAP cells): essentially non-cytotoxic
- photocytotoxicity toward HEK-Vector cells in the presence of light (HEK-Vector cells): essentially non-cytotoxic
